Experimental data reported in ChEMBL document CHEMBL3588757, “Structure-based design, synthesis and biological testing of piperazine-linked bis-epipodophyllotoxin etoposide analogs” (Bioorg Med Chem, 2015).

Assays:
Type in all cases: functional
NCI-H460 = test: Cytotoxicity against human NCI-H460 cells assessed as cell growth at 0.005 uM by SRB assay; conditions: read-out: Activity
BT-549 = test: Cytotoxicity against human BT549 cells assessed as cell growth at 5 uM by SRB assay; conditions: read-out: Activity
[1] = Cytotoxicity against human Hs578T cells assessed as cell growth at 50 uM by SRB assay; conditions: Hs-578T, read-out: Activity
How it was run: (§1)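 Measured in the NCI-60 human tumour cell line panel using five-dose testing. Growth was recorded at each dose for each cell line, and a GI50 was derived for each line.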

MOLT-4 = test: Cytotoxicity against human MOLT4 cells assessed as cell growth at 0.05 uM by SRB assay; conditions: read-out: Activity
[2] = Cytotoxicity against human NCI-ADR-RES cells assessed as cell growth at 0.005 uM by SRB assay; conditions: read-out: Activity
HOP-62 [3] = test: Cytotoxicity against human HOP62 cells assessed as cell growth at 0.5 uM by SRB assay; conditions: read-out: Activity; how it was run: as §1
SNB-19 [4] = test: Cytotoxicity against human SNB19 cells assessed as cell growth at 50 uM by SRB assay; conditions: read-out: Activity
RXF 393 = test: Cytotoxicity against human RXF393 cells assessed as cell growth at 0.5 uM by SRB assay; conditions: read-out: Activity
SNB-19 [5] = test: Cytotoxicity against human SNB19 cells assessed as cell growth at 0.05 uM by SRB assay; conditions: read-out: Activity
UO-31 [6] = test: Cytotoxicity against human UO31 cells assessed as cell growth at 0.5 uM by SRB assay; conditions: read-out: Activity
UO-31 [7] = test: Cytotoxicity against human UO31 cells assessed as cell growth at 0.05 uM by SRB assay; conditions: read-out: Activity
MDA-MB-435 = test: Cytotoxicity against human MDA-MB-435 cells assessed as cell growth at 5 uM by SRB assay; conditions: read-out: Activity
IGROV-1 = test: Cytotoxicity against human IGROV1 cells by SRB assay
How it was run: (§2)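 NCI-60 panel screen; 5-dose testing giving GI50 per cell line, plus a single 10 µM one-dose test. Method details not given beyond the NCI screen.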

TK-10 = test: Cytotoxicity against human TK10 cells assessed as cell growth at 0.5 uM by SRB assay; conditions: read-out: Activity
SK-MEL-5 = test: Cytotoxicity against human SK-MEL-5 cells assessed as cell growth at 0.5 uM by SRB assay; conditions: read-out: Activity
RPMI-8226 = test: Cytotoxicity against human RPMI8226 cells assessed as cell growth at 0.5 uM by SRB assay; conditions: read-out: Activity
HOP-92 = test: Cytotoxicity against human HOP92 cells by SRB assay; how it was run: as §1
MDA-MB-468 [8] = test: Cytotoxicity against human MDA-MB-468 cells assessed as cell growth at 0.05 uM by SRB assay; conditions: read-out: Activity
NCI-H322M = test: Cytotoxicity against human NCI-H322M cells assessed as cell growth at 0.05 uM by SRB assay; conditions: read-out: Activity
HCC 2998 = test: Cytotoxicity against human HCC2998 cells assessed as cell growth at 0.5 uM by SRB assay; conditions: read-out: Activity; how it was run: as §1
DU-145 [9] = test: Cytotoxicity against human DU145 cells assessed as cell growth at 0.5 uM by SRB assay; conditions: read-out: Activity; how it was run: as §1
HCT-116 = test: Cytotoxicity against human HCT116 cells by SRB assay; how it was run: as §1
DU-145 [10] = test: Cytotoxicity against human DU145 cells assessed as cell growth at 0.005 uM by SRB assay; conditions: read-out: Activity
OVCAR-5 = test: Cytotoxicity against human OVCAR5 cells assessed as cell growth at 0.005 uM by SRB assay; conditions: read-out: Activity
MDA-MB-468 [11] = test: Cytotoxicity against human MDA-MB-468 cells assessed as cell growth at 0.005 uM by SRB assay; conditions: read-out: Activity
SF-539 = test: Cytotoxicity against human SF539 cells assessed as cell growth at 0.5 uM by SRB assay; conditions: read-out: Activity
OVCAR-3 [12] = test: Cytotoxicity against human OVCAR3 cells assessed as cell growth at 0.05 uM by SRB assay; conditions: read-out: Activity
786-0 = test: Cytotoxicity against human 786-0 cells assessed as cell growth at 5 uM by SRB assay; conditions: read-out: Activity
UO-31 [13] = test: Cytotoxicity against human UO31 cells assessed as cell growth at 50 uM by SRB assay; conditions: read-out: Activity
SNB-75 = test: Cytotoxicity against human SNB75 cells assessed as cell growth at 5 uM by SRB assay; conditions: read-out: Activity
COLO 205 = test: Cytotoxicity against human COLO205 cells assessed as cell growth at 0.005 uM by SRB assay; conditions: read-out: Activity
A549 = test: Cytotoxicity against human A549/ATCC cells assessed as cell growth at 50 uM by SRB assay; conditions: read-out: Activity
LOX IMVI = test: Cytotoxicity against human LOXIMVI cells assessed as cell growth at 0.5 uM by SRB assay; conditions: read-out: Activity
DU-145 [14] = test: Cytotoxicity against human DU145 cells assessed as cell growth at 50 uM by SRB assay; conditions: read-out: Activity; how it was run: as §1
OVCAR-8 = test: Cytotoxicity against human OVCAR8 cells assessed as cell growth at 50 uM by SRB assay; conditions: read-out: Activity
OVCAR-3 [15] = test: Cytotoxicity against human OVCAR3 cells by SRB assay; how it was run: as §2
ACHN = test: Cytotoxicity against human ACHN cells assessed as cell growth at 0.05 uM by SRB assay; conditions: read-out: Activity
HL-60(TB) = test: Cytotoxicity against human HL-60(TB) cells assessed as cell growth at 5 uM by SRB assay; conditions: read-out: Activity; how it was run: as §1
UO-31 [16] = test: Cytotoxicity against human UO31 cells assessed as cell growth at 0.005 uM by SRB assay; conditions: read-out: Activity
UACC-62 = test: Cytotoxicity against human UACC62 cells assessed as cell growth at 5 uM by SRB assay; conditions: read-out: Activity
HOP-62 [17] = test: Cytotoxicity against human HOP62 cells assessed as cell growth at 50 uM by SRB assay; conditions: read-out: Activity; how it was run: as §1
SF-295 [18] = test: Cytotoxicity against human SF295 cells assessed as cell growth at 0.5 uM by SRB assay; conditions: read-out: Activity
NCI-H23 = test: Cytotoxicity against human NCI-H23 cells assessed as cell growth at 0.005 uM by SRB assay; conditions: read-out: Activity
NCI-H226 = test: Cytotoxicity against human NCI-H226 cells assessed as cell growth at 5 uM by SRB assay; conditions: read-out: Activity
SF-295 [19] = test: Cytotoxicity against human SF295 cells assessed as cell growth at 50 uM by SRB assay; conditions: read-out: Activity
[20] = read-out: LC50 (the source's name)
[21] = read-out: pLC50 (the source's name) (converted)

SMILES: COc1cc([C@@H]2c3cc4c(cc3[C@@H](NC(=O)CN3CCN(CCCCCCN5CCN(CC(=O)N[C@@H]6c7cc8c(cc7[C@@H](c7cc(OC)c(O)c(OC)c7)[C@H]7C(=O)OC[C@@H]76)OCO8)CC5)CC3)[C@H]3COC(=O)[C@H]23)OCO4)cc(OC)c1O
- growth at 0.005 µM (NCI-H460): 100%
- growth at 5 µM (BT-549): -5%
- growth at 50 µM [1]: 9%
- growth at 0.05 µM (MOLT-4): 105%
- growth at 0.005 µM [2]: 104%
- growth at 0.5 µM (HOP-62 [3]): 98%
- growth at 50 µM (SNB-19 [4]): 11%
- growth at 0.5 µM (RXF 393): 91%
- growth at 0.05 µM (SNB-19 [5]): 95%
- growth at 0.5 µM (UO-31 [6]): 92%
- growth at 0.05 µM (UO-31 [7]): 97%
- growth at 5 µM (MDA-MB-435): 57%
- GI50 (IGROV-1; read-out: GI50): 40 µM
- CC50 (IGROV-1; [20]): > 50 µM
- TGI (IGROV-1; read-out: TGI): > 50 µM
- GI50 (IGROV-1; read-out: pGI50 (converted)): 39.8 µM
- CC50 (IGROV-1; [21]): > 50.1 µM
- TGI (IGROV-1; read-out: pTGI (converted)): > 50.1 µM
- growth at 0.5 µM (TK-10): 89%
- growth at 0.5 µM (SK-MEL-5): 85%
- growth at 0.5 µM (RPMI-8226): 67%
- GI50 (HOP-92; read-out: GI50): 1.55 µM
- CC50 (HOP-92; [20]): > 50 µM
- TGI (HOP-92; read-out: TGI): > 50 µM
- GI50 (HOP-92; read-out: pGI50 (converted)): 1.55 µM
- CC50 (HOP-92; [21]): > 50.1 µM
- TGI (HOP-92; read-out: pTGI (converted)): > 50.1 µM
- growth at 0.05 µM (MDA-MB-468 [8]): 89%
- growth at 0.05 µM (NCI-H322M): 105%
- growth at 0.5 µM (HCC 2998): 82%
- growth at 0.5 µM (DU-145 [9]): 89%
- GI50 (HCT-116; read-out: GI50): 1.63 µM
- CC50 (HCT-116; [20]): > 50 µM
- TGI (HCT-116; read-out: TGI): > 50 µM
- GI50 (HCT-116; read-out: pGI50 (converted)): 1.62 µM
- CC50 (HCT-116; [21]): > 50.1 µM
- TGI (HCT-116; read-out: pTGI (converted)): > 50.1 µM
- growth at 0.005 µM (DU-145 [10]): 102%
- growth at 0.005 µM (OVCAR-5): 93%
- growth at 0.005 µM (MDA-MB-468 [11]): 91%
- growth at 0.5 µM (SF-539): 71%
- growth at 0.05 µM (OVCAR-3 [12]): 108%
- growth at 5 µM (786-0): 40%
- growth at 50 µM (UO-31 [13]): 64%
- growth at 5 µM (SNB-75): 22%
- growth at 0.005 µM (COLO 205): 101%
- growth at 50 µM (A549): -37%
- growth at 0.5 µM (LOX IMVI): 61%
- growth at 50 µM (DU-145 [14]): 7%
- growth at 50 µM (OVCAR-8): 43%
- GI50 (OVCAR-3 [15]; read-out: GI50): 8.92 µM
- CC50 (OVCAR-3 [15]; [20]): > 50 µM
- TGI (OVCAR-3 [15]; read-out: TGI): > 50 µM
- GI50 (OVCAR-3 [15]; read-out: pGI50 (converted)): 8.91 µM
- CC50 (OVCAR-3 [15]; [21]): > 50.1 µM
- TGI (OVCAR-3 [15]; read-out: pTGI (converted)): > 50.1 µM
- growth at 0.05 µM (ACHN): 98%
- growth at 5 µM (HL-60(TB)): 6%
- growth at 0.005 µM (UO-31 [16]): 94%
- growth at 5 µM (UACC-62): 29%
- growth at 50 µM (HOP-62 [17]): -22%
- growth at 0.5 µM (SF-295 [18]): 94%
- growth at 0.005 µM (NCI-H23): 102%
- growth at 5 µM (NCI-H226): 52%
- growth at 50 µM (SF-295 [19]): 1%
